Data reported in article PMC3565064 (Analytical biochemistry, 2012).
Where two headings read alike, the source gives them in different places.

Tests used:
Aβ(1–42) aggregates = Aβ(1–42) aggregates (Homo sapiens, UniProt P05067); assay type: binding; settings: for ka, pseudo-first-order rate constant: DPV current decay fit, 100 mM phosphate buffer/50 mM KClO4 pH 7.4, 37 °C, average of three replicates; for t1/2, half-life: from pseudo-first-order ka
Method in brief: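 HFIP-pretreated, lyophilised Aβ(1–42) and the ferrocene-tagged peptide (20 μM) were dissolved in 100 mM phosphate/50 mM KClO₄, pH 7.4, at several peptide:Aβ ratios and held at 37 °C. DPV was recorded over 0–24 h (pulse amplitude 50 mV, width 50 ms, period 200 ms, sample width 17 ms). Points were averages of three replicates, and current–time curves were fitted to a pseudo-first-order rate law.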

[1] = Self-aggregation of the peptide incubated alone; assay type: physicochemical
Method in brief: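 The tagged peptide (20 μM) without Aβ was incubated at 37 °C. DPV was run in 100 mM phosphate/50 mM KClO₄, pH 7.4. For AFM, aliquots of the incubated solution were cast on mica pretreated with 10 mM NiCl₂ for 15 min, rinsed with water and dried under nitrogen. They were imaged in tapping mode over 5 μm × 5 μm fields at the stated incubation times.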

[2] = cited from earlier work

Aβ(1–42) aggregates, sequence (P05067 672-713 limits assumed): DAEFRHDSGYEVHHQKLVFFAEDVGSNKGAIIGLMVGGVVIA

Row | Substance | ka, pseudo-first-order rate constant (Aβ(1–42) aggregates; [Fc-KLVFFK6]:[Aβ(1–42)] 1:0.25, 20 μM Fc-KLVFFK6) | t1/2, half-life (Aβ(1–42) aggregates; [Fc-KLVFFK6]:[Aβ(1–42)] 1:0.25) [h] | ka, pseudo-first-order rate constant (Aβ(1–42) aggregates; [Fc-KLVFFK6]:[Aβ(1–42)] 1:0.5, 20 μM Fc-KLVFFK6) | t1/2, half-life (Aβ(1–42) aggregates; [Fc-KLVFFK6]:[Aβ(1–42)] 1:0.5) [h] | ka, pseudo-first-order rate constant (Aβ(1–42) aggregates; [Fc-KLVFFK6]:[Aβ(1–42)] 1:1, 20 μM Fc-KLVFFK6) | t1/2, half-life (Aβ(1–42) aggregates; [Fc-KLVFFK6]:[Aβ(1–42)] 1:1) [h] | ka, pseudo-first-order rate constant (Aβ(1–42) aggregates; [Fc-KLVFFK6]:[Aβ(1–42)] 1:2, 20 μM Fc-KLVFFK6) | t1/2, half-life (Aβ(1–42) aggregates; [Fc-KLVFFK6]:[Aβ(1–42)] 1:2) [h] | ka, pseudo-first-order rate constant (Aβ(1–42) aggregates; [Fc-KLVFFK6]:[Aβ(1–42)] 1:4, 20 μM Fc-KLVFFK6) | incubation time at which the DPV current reaches a plateau (Aβ(1–42) aggregates; all stoichiometric ratios, 20 μM Fc-KLVFFK6, 37 °C) | half-life of the conjugate formed between Fc-KLVFFK6 and the Aβ(1–42) aggregates (Aβ(1–42) aggregates; over all stoichiometric ratios of Table 1) [h] | self-aggregation, AFM of the peptide alone ([1]; 20 μM Fc-KLVFFK6 incubated alone, AFM (Figure 4 row D)) | self-aggregation, DPV current of the peptide alone ([1]; 20 μM Fc-KLVFFK6 without Aβ(1–42), 100 mM phosphate buffer/50 mM KClO4 pH 7.4, 37 °C, 24 h, steady DPV current) | self-aggregation [2]
1 | Fc-KLVFFK6 | (1.49 ± 0.15) × 10^−4 s^−1 | 1.2919 | (1.43 ± 0.08) × 10 ^−4 s^−1 | 1.3462 | (1.26 ± 0.07) × 10 ^−4 s^−1 | 1.5278 | (1.71 ± 0.05) × 10^−4 s^−1 | 1.1257 | (1.89 ± 0.05) × 10^−4 s^−1 | about 6 h | 1.2632 ± 0.1961 | does not self-aggregate when incubated alone | does not undergo self-aggregation | 
2 | KLVFF |  |  |  |  |  |  |  |  |  |  |  |  |  | known to self-aggregate
